# Sampled rows, rich in hits. Any-hit rate of the full collection: about 5.3%.
# CSC inhib = cancer stem cell viability inhibitors, primary screen, luminescence | cancer stem cell-like cells viability | inhibition, % at 7.5 µM | 300,000 compounds, 1.1% hits | AID 2717, 2010; in the data active means inhibition above about 75%; inconclusive means no clear call, values can overlap the other calls; tested in HMLE shEcad cells
# T cruzi inh = inhibitors of intracellular T. cruzi growth, primary screen, luminescence, NIH3T3 host cells; T. cruzi beta-gal in NIH3T3, 90 h; inhibition, % (concentration not given with the values); 300,000 compounds, 1.4% hits;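 active means mean inhibition across valid replicates above about 55%, limit read from the data; inconclusive means mean below that limit but half or more replicates reach it; inactive means mean below it, under half of replicates reach it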;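 further: signal also drops with host cell toxicity which is not excluded here; 0% = plate median of DMSO wells and 100% = zero luminescence signal; higher percent means less beta-gal luminescence so fewer parasites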
#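 System – NIH/3T3 host cells with β-galactosidase reporter T. cruzi · Doses – single 50 nL compound addition per well in DMSO · Reagent – 5000 T. cruzi trypomastigotes/well · Medium – Low-serum DMEM with 2% FBS · Timing – ≥90 h infection period, 3 h prior cell attachment · Evaluation – parasite load inhibition, % · Technique – GalScreen luminescence, 60 min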
# Beta apoptosis = inhibitors of cytokine-induced beta cell apoptosis, primary screen, luminescence; INS-1E cytokine-induced death, ATP luminescence, 48 h; percent of positive-control rescue, neutral wells zero; protection from apoptosis, % (concentration not given with the values); 300,000 compounds, 0.8% hits; AID 435005, 2010;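 active means Every replicate reaches about 75%, or at least half do and their mean reaches it too, limit read from the data; inconclusive means At least half of replicates reach the limit but their mean does not; inactive means Under half of replicates reach the limit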;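 further: 0% = cytokine-treated negative control wells and 100% = positive control rescue; higher means more ATP so stronger rescue from cytokine killing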
# Calb FLC = C. albicans growth inhibition with fluconazole, primary screen, CaCi-2 strain, Alamar Blue fluorescence | 300,000 compounds, 0.57% hits | C. albicans CaCi-2 (fluconazole-resistant clinical isolate) + fluconazole, 48 h | growth inhibition, % (concentration not given with the values);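 active means growth inhibition above about 58% in most replicates, limit read from the data, passing the limit was not always enough; inconclusive means exactly half the replicates above a set limit; inactive means most replicates below a set limit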;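 further: all wells also contain fluconazole at 8 µg/ml as a sub-toxic cotreatment; 0% = median of DMSO wells and 100% = median of geldanamycin control wells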
# Mdm2-MdmX inh = inhibitors of human Mdm2-MdmX association, primary screen, cell-based, luminescence, split luciferase, SaOS-2, uHTS; SaOS-2 split-luciferase Mdm2/MdmX complementation; inhibition, % at 8 µM; 330,000 compounds, 3% hits; AID 485346, 2010;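 active means inhibition of at least 50% at 8 µM in the primary screen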
# Target sequence (O15151 whole entry, looked up): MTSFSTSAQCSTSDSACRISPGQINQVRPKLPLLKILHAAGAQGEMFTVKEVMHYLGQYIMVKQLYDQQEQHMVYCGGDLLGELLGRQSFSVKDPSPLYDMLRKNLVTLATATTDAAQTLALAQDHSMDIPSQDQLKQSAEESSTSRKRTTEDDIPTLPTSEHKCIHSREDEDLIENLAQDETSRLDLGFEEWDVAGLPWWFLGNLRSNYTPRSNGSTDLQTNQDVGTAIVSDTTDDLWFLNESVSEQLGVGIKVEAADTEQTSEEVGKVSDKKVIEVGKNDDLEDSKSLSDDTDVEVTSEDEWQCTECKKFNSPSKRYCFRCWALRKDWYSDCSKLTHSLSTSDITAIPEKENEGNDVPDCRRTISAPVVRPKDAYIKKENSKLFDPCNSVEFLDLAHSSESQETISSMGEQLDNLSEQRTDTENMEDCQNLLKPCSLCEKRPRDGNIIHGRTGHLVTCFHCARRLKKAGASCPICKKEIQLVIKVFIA
# Target sequence (Q00987 whole entry, looked up): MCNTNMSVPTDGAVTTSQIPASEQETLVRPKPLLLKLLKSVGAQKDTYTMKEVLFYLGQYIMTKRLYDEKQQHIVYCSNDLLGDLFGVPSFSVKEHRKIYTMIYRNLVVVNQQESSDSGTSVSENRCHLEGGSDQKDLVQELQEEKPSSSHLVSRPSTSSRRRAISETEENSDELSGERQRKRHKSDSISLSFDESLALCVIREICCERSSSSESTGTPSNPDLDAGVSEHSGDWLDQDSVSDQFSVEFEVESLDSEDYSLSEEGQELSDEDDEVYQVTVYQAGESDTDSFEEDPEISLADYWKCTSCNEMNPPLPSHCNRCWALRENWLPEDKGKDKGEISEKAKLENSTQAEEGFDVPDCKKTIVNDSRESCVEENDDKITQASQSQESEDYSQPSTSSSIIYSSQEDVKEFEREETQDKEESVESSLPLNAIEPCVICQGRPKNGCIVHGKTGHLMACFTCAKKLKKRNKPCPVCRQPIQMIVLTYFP
# NLRP3 yeast inh = NALP3 inflammasome inhibitors in reconstituted yeast, primary screen, luminescence, uHTS. AID 2825, 2010. Yeast reconstituted NLRP3/ASC/caspase-1, beta-gal luminescence, 24 h. 330,000 compounds, 0.39% hits. inhibition, % at 10 µM;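 active means inhibition of 50% or more; inactive means inhibition below 50%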;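 further: plate controls were induced DMSO wells for no effect and uninduced yeast grown without galactose for full effect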
# Mdm2-MdmX conf = Mdm2-MdmX complex disruptors, retested hits, confirmation, luminescence, single concentration. Mdm2-MdmX binding, luminescent assay. AID 489028, 2010. 10,000 compounds, 55% hits. shares compounds with Mdm2-MdmX inh. inhibition, % at 8 µM; in the data active means inhibition above about 40%
# Full FLuc ctr = full-length luciferase signal inhibition, confirmation, counter-screen for Mdm2/MdmX interaction inhibitor project, cell-based, single concentration, SaOS-2; shares compounds with Mdm2-MdmX inh; SaOS-2 full-length luciferase counterscreen, luminescence; inhibition, % at 8 µM; 6,200 compounds, 77% hits; AID 504607, 2011;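 active means mean inhibition at 8 µM reaching about 37%, which flags the compound as non-specific, limit read from the data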;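 further: p53-null SaOS-2 cells with luciferase driven by a doxycycline-inducible promoter; compound on cells about two nights before reading with doxycycline added after day one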
# Starred values were filed as active, the others as inactive; ? = inconclusive; nt = no result given.
SMILES,CSC inhib,T cruzi inh,Beta apoptosis,Calb FLC,Mdm2-MdmX inh,NLRP3 yeast inh,Mdm2-MdmX conf,Full FLuc ctr
Cc1ccc(C(=O)N2CCN(Cc3ccc4c(c3)OCO4)CC2)cc1S(=O)(=O)N1CCOCC1,3,11,-5,-9,7,2,nt,nt
CNC[C@H](CC1CCCCC1)NC[C@H](CO)NCCc1cccc(C(F)(F)F)c1,132*,7,36,-36,99*,27,97*,58*
Cc1ccc(N2C(=O)/C(=C/c3cccnc3)SC2=S)cc1,5,-18,-1,-1,0,17,nt,nt
Cc1ccc(NC(=O)c2cc(C(=O)c3cc(Cl)ccc3O)cn(-c3ccc(C)cc3)c2=O)cc1,-6,20,48,-3,88*,16,86*,44*
Cc1ccccc1-n1nc2c(c1NC(=O)c1cc3ccccc3oc1=O)CS(=O)C2 (centres undefined),-13,-8,-6,6,24,13,nt,nt
CCN(CC)C(=O)N1c2ccccc2C=Cc2ccccc21,43,2,-8,-3,85*,-33,80*,34
CCN(CC)C(=O)CP(=O)(c1ccccc1)c1ccccc1,-7,0,-1,-7,-7,10,nt,nt
CCN(CC)C(=O)C(C)OC(=O)c1ccc(O)cc1 (centres undefined),-9,-10,-2,-7,-18,5,nt,nt
CCc1ccc(OCCNc2cc(N3CCNC(C)C3)ccc2[N+](=O)[O-])cc1 (centres undefined),nt,nt,25,nt,95*,24,38,75*
Cc1oc(C(C)(C)C)cc1C(=O)NCc1ccc2c(c1)OCO2,-6,8,-7,-2,5,11,nt,nt
COc1ccc(C)cc1S(=O)(=O)N(C)CC(=O)Nc1ccccc1,-1,-32,-7,-4,-22,39,nt,nt
CCn1cc(CNC(=O)c2ccc(OC3CCN(Cc4ccccn4)CC3)cc2)cn1,-1,-9,8,-2,22,-4,nt,nt
CCOC(=O)N1CCN(S(=O)(=O)c2cc(-c3nn4c(C)nnc4c4ccccc34)ccc2C)CC1,10,39,1,0,59*,-14,6,nt
CC(NCCOCCOc1ccccc1)c1ccccc1 (centres undefined),-13,29,-5,8,16,3,nt,nt
Cc1n[nH]c(=S)n(NC(=O)/C=C/C(=O)Nn2c(=S)[nH]nc(C)c2=O)c1=O,nt,12,nt,-7,nt,nt,nt,nt
COCC(C)n1c(SCc2cc(=O)n3cc(C)ccc3n2)nc2ccccc2c1=O (centres undefined),11,6,2,16,51*,-8,10,nt
Cc1cc(NC(=O)/C=C/C(=O)N(CC(=O)NC2CCCC2)c2cccc3ccccc23)no1,-1,-27,-8,-13,53*,21,32,nt
CCC1CN(C(=O)NCc2ccccc2)c2cc(C)ccc2O1 (centres undefined),7,9,3,4,24,18,nt,nt
COC(=O)C1=C(C)N(Cc2ccccc2)C(=NCc2cccc(C(F)(F)F)c2)N[C@H]1c1cccc(C(F)(F)F)c1,nt,nt,99*,nt,100*,21,100*,49*
CC(C)(C)OC(=O)NCc1ccc(NC(=O)c2nc[nH]c2C(=O)NCCCNC(=O)c2[nH]cnc2C(=O)Nc2ccc(CNC(=O)OC(C)(C)C)cc2)cc1,114*,nt,11,nt,86*,2,20,nt
CC(=O)N1c2ccc(S(=O)(=O)N3CCCC(C(=O)N4CCCC(C)C4)C3)cc2CC1C (centres undefined),3,6,9,-39,31,18,nt,nt
C[C@@]12CCC3[C@@](CCC4[C@@]3(C)CCC[C@@]4(C)C(=O)O)(CC1=O)C2 (some centres undefined),11,nt,1,nt,12,23,nt,nt
CCN(CC)c1ccc(/C=N/NC(=O)c2cccc(S(=O)(=O)N3CCOCC3)c2)c(O)c1,110*,65*,75*,102*,75*,7,84*,53*
COc1cc(-c2nc3cnccn3c2Nc2ccc(C)cc2)ccc1O,-22,14,-24,4,69*,1,8,nt
CCC(C)NC(=O)c1cc(Cl)c(NC(=O)C2=C(C)OCCS2)cc1OC (centres undefined),7,4,-4,0,8,21,nt,nt
SMILES,CSC inhib,T cruzi inh,Beta apoptosis,Calb FLC,Mdm2-MdmX inh,NLRP3 yeast inh,Mdm2-MdmX conf,Full FLuc ctr
COc1ccccc1NC(=O)NCc1ccccc1F,-8,-6,0,-4,9,9,nt,nt
Cc1ccc2nsnc2c1NC(=O)Cc1ccc(Cl)cc1,-11,-5,-2,-1,-15,-8,nt,nt
Cc1nc(C(=O)Nc2ccccc2Cl)cc2c1[nH]c1ccccc12,6,22,13,3,80*,27,57*,56*
CC(=O)c1cccc(NC(=O)C2CCCN(S(=O)(=O)c3cccc4cccnc34)C2)c1 (centres undefined),-22,-11,-2,-3,-23,3,nt,nt
CCc1ccc(NC(=S)N2CCN(c3cccc(C(F)(F)F)c3)CC2)cc1,1,1,-1,0,3,17,nt,nt
O=C(N/N=C\c1cccc(Cl)c1)c1ccc(Cn2cc(Br)c([N+](=O)[O-])n2)o1,9,54,2,-14,3,13,nt,nt
CCSc1ncc(/C=N/Nc2ccc([N+](=O)[O-])cc2)n1C,10,4,nt,-1,69*,17,-87,nt
CCN(CC)CCNC(=O)c1ccc(NC(=O)c2cc(-c3ccco3)nc3ccccc23)cc1,-6,23,12,24,55*,5,22,nt
CCCCOc1ccc(C)cc1CN(CCO)CCO,-15,-6,-6,-3,20,12,nt,nt
O=C(N/N=C/c1sc(=O)n(Cc2ccc(Br)cc2)c1Cl)c1ccco1,-10,-4,42,66,59*,-4,3,nt
CC(NC(=O)CN1C(=O)NC(Cc2ccccc2)(Cc2ccccc2)C1=O)C12CC3CC(CC(C3)C1)C2 (centres undefined),14,61*,17,-1,77*,12,45*,65*
COc1ccccc1OCC(=O)Nc1nc2c(s1)CCCC2,nt,14,nt,-7,51*,34,59*,83*
O=C(CC1C[C@H](C(=O)N2CCOCC2)[C@@]2(CCC3CCCC3)c3[nH]c4ccccc4c3CCN2C1=O)NCCC1=CCCCC1 (some centres undefined),nt,nt,5,nt,60*,2,-16,nt
O=C(c1cc(-c2cccnc2)nc2ccc(Br)cc12)N1CCN(c2ncccn2)CC1,4,22,-3,19,52*,10,51*,101*

# Screening results from PubChem.
